Screening results as filed in PubChem.
Only some compounds are listed: those with a hit (about 2.3% of all), similar ones and a draw of the others.
MsrA inhibitor: bovine MsrA inhibition; purified bovine MsrA, absorbance read-out; inhibition, % at 15.5 µM; 0.75% of 360,000 active; AID 651718; in the data active means inhibition above about 4.5%;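 further: 0% = vehicle wells with enzyme and 100% = reference inhibitor wells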
MC4R antag cAMP: antagonists of human melanocortin 4 receptor (MC4R); MC4R-expressing cells, MTII-stimulated cAMP, LANCE TR-FRET; inhibition, % at 6.5 µM; 0.48% of 360,000 active;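 active means inhibition above its plate's cutoff, the mean of tested wells on that plate plus 3 SD, cut at about 29% in these data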;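 further: 0% = Melanotan II alone and 100% = Melanotan II plus saturating MCL0020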
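Assay system: U2OS cells stably expressing human melanocortin 4 receptor (MC4R) / Dosing: 6.5 µM / Timing: compound 30 min, challenge 1 h, detection 1 h / Measured by: Eu-cAMP/anti-cAMP TR-FRET, emission 671 nm / Replicates: singlicate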
bovine MsrA act: activates bovine MsrA enzyme; purified bovine MsrA, absorbance read-out; activation, % at 10.6 µM; AID 602163; 0.3% of 360,000 active; in the data active means activation above about 7.5%;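 further: 0% = vehicle and 100% = reference activator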
MC4R barr agon: human MC4R agonism via beta-arrestin; P32245; U2OS MC4R beta-arrestin complementation, luminescence; percent of melanotan II response, DMSO zero; activation, % at 8.9 µM; 0.98% of 360,000 active;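 active means activation above a per-plate cutoff, the mean activation of sample wells on that plate plus 3 SD, cut at about 8% in these data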
MC4R barr ag: human MC4R beta-arrestin agonism confirmation. shares compounds with MC4R barr agon. U2OS MC4R beta-arrestin recruitment, luminescence; scaled DMSO 0%, Melanotan II 100%. activation, % at 8.9 µM. 31% of 2,400 active. AID 602192;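 active means mean activation across replicates above the hit cutoff set in the earlier primary screen, cut at about 8% in these data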
MOR-DOR barr ag: activates mu-delta opioid heterodimer, MC4R agonist counter-screen | U2OS PathHunter beta-arrestin, beta-gal luminescence; percent of deltorphin B response, DMSO zero | activation, % at 9.2 µM | AID 602194 | 5.8% of 2,400 active | shares compounds with MC4R barr agon;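 active means mean activation across replicates exceeds the hit threshold derived in the earlier primary screen, cut at about 18% in these data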;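 further: 100% = deltorphin B at 0.9 µM final and 0% = DMSO alone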
Starred values were filed as active, the others as inactive; nt = no result given.

SMILES	MsrA inhibitor	MC4R antag cAMP	bovine MsrA act	MC4R barr agon	MC4R barr ag	MOR-DOR barr ag
Cc1cc(C(C)(C)CC(C)(C)C)ccc1OCCOCC[N+](C)(C)Cc1ccccc1	-3.2	10.7	2.7	25.3*	36.9*	29.3*
Nc1nc(CCl)nc(Nc2cccc3ccccc23)n1	0.3	6.9	-8.3	25.8*	18.7*	43.0*
CN(C)CCN(C(=O)/C=C/c1cccs1)c1nc2ccc(Br)cc2s1	0.3	4.1	-3.2	31.0*	12.3*	5.6
Cc1cc(C)nc(NS(=O)(=O)c2ccc(Br)cc2)n1	0.6	-0.4	-3.4	-0.7	nt	nt
Fc1cccc(Cl)c1/C=N/Nc1c(Cl)cncc1Cl	-0.7	-5.8	1.6	10.3*	4.0	7.2
CC(=O)c1cccc(-c2cnc3c(NC=O)cc(-c4ccccc4F)cn23)c1	-0.1	-8.4	-2.2	20.1*	19.9*	2.7
CCSc1ccc(C(=O)Nc2cccc(C)n2)cc1[N+](=O)[O-]	-1.4	3.6	1.2	36.5*	-2.0	6.8
COc1cc2nc(N3CCN(c4cc(C)ccc4C)CC3)nc(N)c2cc1OC	-0.6	6.8	-6.7	12.1*	9.8*	20.7*
O=C(CSc1ccc(Cl)cc1)Nc1cccc(-c2nc3ccccc3[nH]2)c1	3.3	5.0	-12.9	7.2	nt	nt
COC(=O)c1ccc2nc(-c3ccc(F)cc3)c(Cc3cccc(Cl)c3)n2c1	1.8	nt	-8.5	nt	nt	nt
O=c1cc(/C=C/c2ccccc2)oc2c1ccc1ccccc12	1.6	6.1	-3.2	28.6*	16.0*	4.4
Cc1cccc(-n2ccnc2SCC(=O)Nc2cc(C)on2)c1	0.2	-1.1	-4.9	-0.2	nt	nt
CC(=O)Nc1ccc(C(=O)n2cnc3cc(C)c(C)cc32)cc1	0.0	-1.9	-2.2	-1.5	nt	nt
Cc1ccc(-c2ccc3c(c2)O[C@H](CN(C)C(=O)CC2CC2)[C@H](C)CN([C@@H](C)CO)S3(=O)=O)cc1	1.0	6.5	-3.0	-0.7	nt	nt
Cc1ccc(-c2c(C)c(-c3ccc(F)cc3)nc(N)c2C#N)o1	1.5	10.3	-2.6	13.2*	1.3	9.7
N#C/C(=C\c1cn(CCOc2ccccc2)c2ccccc12)C(=O)NCc1ccco1	-0.3	19.8	2.4	21.4*	34.8*	8.9
Cc1n[nH]c(=S)n1/N=C/c1ccccc1OCc1ccc(Cl)cc1Cl	0.4	-1.5	-2.3	18.6*	15.8*	3.5
CC(=O)c1ccc(NC(=O)CCCC(=O)c2ccccc2)cc1	-0.4	2.0	-0.6	-0.6	nt	nt
C=CCC[C@H](Cc1ccc(F)cc1)C(=O)OC[C@H](Cc1c[nH]c2ccccc12)NC(=O)[C@@H](CC=C)CC(=O)N[C@@H](CO)Cc1ccccc1	1.3	8.4	-2.8	24.4*	14.8*	9.1
Cc1cccc(-c2cc(NC=O)c3ncc(-c4cccc(C(=O)N(C)C)c4)n3c2)c1	1.8	-10.4	-1.4	2.4	nt	nt
COc1ccc(-c2nn(-c3ccccc3)cc2C(=O)Nc2ccc(C(=O)O)cc2)cc1	0.8	-1.8	-10.1	-0.1	nt	nt
COc1cccc(C2=CC(c3cccc(OC)c3OC(F)F)n3nnnc3N2)c1 (stereo not drawn)	3.2	8.2	-0.8	5.0	nt	nt
CC(=O)Nc1cc(-c2ccoc2)cn2c(-c3ccccc3)cnc12	1.0	12.5	-1.0	10.7*	14.5*	2.6
COc1ccccc1OCc1ccc(C(=O)N/N=C/c2ccco2)cc1	0.9	-6.1	-2.8	-1.5	nt	nt
CC(=O)c1nn(-c2ccc(Cl)cc2)cc1C(=O)c1ccccc1	-0.3	0.6	-1.2	18.3*	3.8	16.0
SMILES	MsrA inhibitor	MC4R antag cAMP	bovine MsrA act	MC4R barr agon	MC4R barr ag	MOR-DOR barr ag
Oc1cccc(C(O)CNCc2ccc(-c3ccccc3)cc2)c1 (stereo not drawn)	1.0	-4.6	-1.3	-0.9	nt	nt
CCCCCCCCCCCC1N=C(N)NC(CCCO)=C1C(=O)OC (stereo not drawn)	-0.9	6.6	-4.4	12.5*	25.6*	5.3
O=C(NCC(c1cccs1)N1CCOCC1)c1cc(F)cc(F)c1 (stereo not drawn)	-0.2	3.5	-10.4	1.3	nt	nt
NS(=O)(=O)c1ccc(CCNC(=O)CSc2ccsc2[N+](=O)[O-])cc1	-0.6	-2.6	-8.9	0.9	nt	nt
COC(=O)c1cc2sccc2n1CC(=O)N1CCCc2ccccc21	0.4	7.6	-0.7	-0.1	nt	nt
Cc1ccccc1OCCn1cc(/C=C(\C#N)C(=O)NCc2ccco2)c2ccccc21	1.1	4.2	-4.1	25.6*	12.0*	6.0
Cc1ccc(C(=O)Nc2oc(-c3ccccc3)cc2C#N)cc1	0.4	4.8	-2.8	12.4*	4.3	4.2
